The target in test [1] is T1, Neuronal acetylcholine receptor subunit alpha-7 (Homo sapiens, UniProt P36544). In words: Antagonist activity at human alpha7 nAChR expressed in Xenopus laevis oocytes assessed as inhibition of Ach-induced response at -70 mV holding potential measured after 5 mins by two electrode voltage-clamp electrophysiology method. The class given is cell-based, Oocyte. A digest of the protocol: (§1)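 TEVC at −70 mV after 1–4 days, perfusion ~3 mL/min, saline pH 7.4 with BSA. ACh 3 mM for α10, 100 μM for α7. α7 pulses 500 ms, α10 1 s, every 60 s. Peptide perfused up to 1 μM, static 5-min bath above.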
T1 sequence (P36544 whole entry, the tested form may be a part): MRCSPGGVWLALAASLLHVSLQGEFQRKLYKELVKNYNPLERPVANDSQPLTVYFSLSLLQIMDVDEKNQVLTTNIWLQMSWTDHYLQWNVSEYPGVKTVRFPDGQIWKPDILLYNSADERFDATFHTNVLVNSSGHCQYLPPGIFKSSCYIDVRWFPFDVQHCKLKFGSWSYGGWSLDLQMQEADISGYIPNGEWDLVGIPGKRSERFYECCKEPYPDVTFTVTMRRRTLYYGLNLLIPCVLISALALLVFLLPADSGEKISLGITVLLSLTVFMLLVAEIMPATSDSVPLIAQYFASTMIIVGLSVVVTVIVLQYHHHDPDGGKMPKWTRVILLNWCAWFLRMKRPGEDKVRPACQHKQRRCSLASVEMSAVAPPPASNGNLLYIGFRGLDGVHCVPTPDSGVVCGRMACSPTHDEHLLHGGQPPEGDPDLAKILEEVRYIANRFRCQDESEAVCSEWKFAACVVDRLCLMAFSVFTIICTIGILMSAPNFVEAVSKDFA
For orientation: Two-electrode voltage clamp holds a large cell at a set potential and records current.

Test [2] concerns the target Neuronal acetylcholine receptor; alpha9/alpha10 (Homo sapiens, UniProt Q9GZZ6+Q9UGM1). In words: Antagonist activity at human alpha9alpha10 nAChR expressed in Xenopus laevis oocytes assessed as inhibition of Ach-induced response at -70 mV holding potential measured after 5 mins by two electrode voltage-clamp electrophysiology method. It is filed as cell-based, Oocyte.

For test [3], the target named is T1, Neuronal acetylcholine receptor subunit alpha-7. In words: Antagonist activity at human alpha7 nAChR expressed in Xenopus laevis oocytes assessed as inhibition of Ach-induced response by measuring residual activity at 10 uM at -70 mV holding potential measured after 5 mins by two electrode voltage-clamp electrophysiology method relative to control. It is filed as cell-based. Conditions: Oocyte. The essentials:
(§2)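 Single-point test at 10 μM peptide, applied for 5 min in a static bath to oocytes under TEVC at −70 mV. ACh 100 μM (α7, α9, α9α10) or 3 mM (α10), pulsed every 60 s. The ACh response was normalized to the response after a 5-min bath application of control saline.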

The target of test [4] is T2, Neuronal acetylcholine receptor; alpha9/alpha10 (Homo sapiens) (UniProt Q9UGM1+Q9GZZ6). In words: Antagonist activity at human alpha9alpha10 nAChR expressed in Xenopus laevis oocytes assessed as inhibition of Ach-induced response by measuring residual activity at 10 uM at -70 mV holding potential measured after 5 mins by two electrode voltage-clamp electrophysiology method relative to control. The class given is cell-based. The conditions noted are these: Oocyte. The essentials:
as §2

The target in test [5] is T1, Neuronal acetylcholine receptor subunit alpha-7. In words: Antagonist activity at human alpha7 nAChR expressed in Xenopus laevis oocytes assessed as inhibition of Ach-induced response assessed as residual activity at 10 uM at -70 mV holding potential preincubated for 5 mins followed by peptide washout and measured after 15 mins by two electrode voltage-clamp electrophysiology method (reference value: 0.5 +/- 0.2%). The class given is cell-based. The conditions noted are these: Oocyte. A digest of the protocol:
(§3)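 Recovery of ACh-evoked responses was then followed during peptide washout for 15 min. Values are given as percent of control responses.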

Test [6] addresses T2, Neuronal acetylcholine receptor; alpha9/alpha10 (Homo sapiens). In words: Antagonist activity at human alpha9alpha10 nAChR expressed in Xenopus laevis oocytes assessed as inhibition of Ach-induced response assessed as residual activity at 10 uM at -70 mV holding potential preincubated for 5 mins followed by peptide washout and measured after 15 mins by two electrode voltage-clamp electrophysiology method (reference value: 0.5%). It is filed as cell-based. The conditions noted are these: Oocyte, filed as antagonist. A digest of the protocol:
as §3

Test [7] deals with Neuronal acetylcholine receptor; alpha3/beta2 (Homo sapiens, UniProt P17787+P32297). In words: Antagonist activity at human alpha3beta2 nAChR expressed in Xenopus laevis oocytes assessed as inhibition of Ach-induced response at -70 mV holding potential measured after 5 mins by two electrode voltage-clamp electrophysiology method. It is filed as cell-based, Oocyte. The essentials:
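Oocytes expressing human α3β2 nAChRs were clamped at −70 mV by TEVC 1–4 days after cRNA injection and gravity-perfused with HEPES-buffered saline, pH 7.4. ACh was pulsed every 60 s until responses were stable. Peptide was perfused up to 1 μM, or given as a 5-min static bath above 1 μM. Responses were normalized to control ACh responses.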

In test [8] the target is T3, Neuronal acetylcholine receptor subunit alpha-9 (Homo sapiens, UniProt Q9UGM1). In words: Antagonist activity at human alpha9 nAChR expressed in Xenopus laevis oocytes assessed as inhibition of Ach-induced response at -70 mV holding potential measured after 5 mins by two electrode voltage-clamp electrophysiology method. The class given is cell-based, Oocyte. A digest of the protocol:
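Human α9 or α9α10 cRNA in stage IV–V oocytes kept at 16 °C; α9-only oocytes incubated with 5 mM choline. TEVC at −70 mV, 1–4 days post-injection. 1 s pulses of 100 μM ACh every 60 s until responses were stable. Peptide perfused (≤1 μM) and responses normalized to the mean of three control responses. Above 1 μM, 5-min static bath normalized to a 5-min control-saline bath.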

Test [9] concerns the target T4, Neuronal acetylcholine receptor subunit alpha-10 (Homo sapiens, UniProt Q9GZZ6). In words: Antagonist activity at human alpha10 nAChR expressed in Xenopus laevis oocytes assessed as inhibition of Ach-induced response at -70 mV holding potential measured after 5 mins by two electrode voltage-clamp electrophysiology method. It is filed as cell-based, Oocyte. The essentials:
as §1

Test [10] concerns the target T3, Neuronal acetylcholine receptor subunit alpha-9. In words: Antagonist activity at human alpha9 nAChR expressed in Xenopus laevis oocytes assessed as inhibition of Ach-induced response by measuring residual activity at 10 uM at -70 mV holding potential measured after 5 mins by two electrode voltage-clamp electrophysiology method relative to control. Conditions: Oocyte. It is filed as cell-based. The essentials: as §2

For test [11], the target named is T4, Neuronal acetylcholine receptor subunit alpha-10. In words: Antagonist activity at human alpha10 nAChR expressed in Xenopus laevis oocytes assessed as inhibition of Ach-induced response by measuring residual activity at 10 uM at -70 mV holding potential measured after 5 mins by two electrode voltage-clamp electrophysiology method relative to control. It is filed as cell-based. Conditions: Oocyte. A digest of the protocol:
as §2

For test [12], the species on record is Homo sapiens. In words: Selectivity index, ratio of IC50 for antagonist activity at human alpha7 nAChR expressed in Xenopus laevis oocytes assessed as inhibition of Ach-induced response to IC50 for antagonist activity at human alpha3beta2 nAChR expressed in Xenopus laevis oocytes assessed as inhibition of Ach-induced response. The class given is cell-based.

The species named for test [13] is Homo sapiens. In words: Selectivity index, ratio of IC50 for antagonist activity at human alpha9 nAChR expressed in Xenopus laevis oocytes assessed as inhibition of Ach-induced response to IC50 for antagonist activity at human alpha3beta2 nAChR expressed in Xenopus laevis oocytes assessed as inhibition of Ach-induced response. The class given is cell-based.
The species entered for test [14] is Homo sapiens. In words: Selectivity index, ratio of IC50 for antagonist activity at human alpha10 nAChR expressed in Xenopus laevis oocytes assessed as inhibition of Ach-induced response to IC50 for antagonist activity at human alpha3beta2 nAChR expressed in Xenopus laevis oocytes assessed as inhibition of Ach-induced response. The class given is cell-based.

Test [15] is filed under the species Homo sapiens. In words: Selectivity index, ratio of IC50 for antagonist activity at human alpha9alpha10 nAChR expressed in Xenopus laevis oocytes assessed as inhibition of Ach-induced response to IC50 for antagonist activity at human alpha3beta2 nAChR expressed in Xenopus laevis oocytes assessed as inhibition of Ach-induced response. The class given is cell-based.

Test [16] concerns the target T1, Neuronal acetylcholine receptor subunit alpha-7. In words: Antagonist activity at human alpha7 nAChR expressed in Xenopus laevis oocytes assessed as inhibition of Ach-induced response assessed as residual activity at 10 uM at -70 mV holding potential preincubated for 5 mins followed by peptide washout and measured after 15 mins by two electrode voltage-clamp electrophysiology method (reference value: 30 +/- 9%). The class given is cell-based. The conditions noted are these: Oocyte. A digest of the protocol:
as §3

Test [17] has as its target T2, Neuronal acetylcholine receptor; alpha9/alpha10 (Homo sapiens). In words: Antagonist activity at human alpha9alpha10 nAChR expressed in Xenopus laevis oocytes assessed as inhibition of Ach-induced response assessed as residual activity at 10 uM at -70 mV holding potential preincubated for 5 mins followed by peptide washout and measured after 15 mins by two electrode voltage-clamp electrophysiology method (reference value: 3 +/- 2%). The class given is cell-based. The conditions noted are these: Oocyte. A digest of the protocol:
as §3

pIC50: −log10 of the molar value. Peptide text beside a SMILES is read from it.

Neuronal acetylcholine receptor; alpha9/alpha10, sequence (Q9UGM1 whole entry): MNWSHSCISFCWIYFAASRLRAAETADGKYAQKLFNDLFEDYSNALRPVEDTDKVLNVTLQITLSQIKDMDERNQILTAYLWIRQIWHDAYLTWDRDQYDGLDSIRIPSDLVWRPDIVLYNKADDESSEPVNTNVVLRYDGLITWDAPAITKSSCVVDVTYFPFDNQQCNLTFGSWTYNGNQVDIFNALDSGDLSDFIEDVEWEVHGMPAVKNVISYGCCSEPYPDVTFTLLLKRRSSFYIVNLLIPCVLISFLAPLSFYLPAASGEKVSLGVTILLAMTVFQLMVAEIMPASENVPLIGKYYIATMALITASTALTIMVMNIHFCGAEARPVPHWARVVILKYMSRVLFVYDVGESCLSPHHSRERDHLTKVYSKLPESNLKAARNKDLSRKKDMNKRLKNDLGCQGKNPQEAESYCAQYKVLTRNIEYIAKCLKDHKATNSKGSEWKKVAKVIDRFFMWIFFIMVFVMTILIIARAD
Neuronal acetylcholine receptor; alpha9/alpha10, sequence (Q9GZZ6 whole entry): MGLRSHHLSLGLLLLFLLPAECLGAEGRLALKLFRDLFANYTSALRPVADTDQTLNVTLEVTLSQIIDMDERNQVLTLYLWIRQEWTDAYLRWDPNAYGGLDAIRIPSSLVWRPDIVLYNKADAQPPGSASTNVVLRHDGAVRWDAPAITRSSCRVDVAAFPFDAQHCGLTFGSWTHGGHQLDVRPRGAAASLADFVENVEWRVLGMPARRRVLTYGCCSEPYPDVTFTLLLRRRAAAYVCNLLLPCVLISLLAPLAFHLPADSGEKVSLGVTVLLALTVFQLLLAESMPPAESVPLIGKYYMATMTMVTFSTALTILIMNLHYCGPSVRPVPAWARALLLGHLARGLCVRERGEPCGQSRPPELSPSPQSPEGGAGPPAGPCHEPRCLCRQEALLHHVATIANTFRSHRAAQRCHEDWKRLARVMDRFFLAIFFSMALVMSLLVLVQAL
T4 sequence (Q9GZZ6 whole entry): as above
T3 sequence (Q9UGM1 whole entry, the tested form may be a part): as the sequence (Q9UGM1 whole entry) above
Neuronal acetylcholine receptor; alpha3/beta2, sequence (P17787 whole entry, the tested form may be a part): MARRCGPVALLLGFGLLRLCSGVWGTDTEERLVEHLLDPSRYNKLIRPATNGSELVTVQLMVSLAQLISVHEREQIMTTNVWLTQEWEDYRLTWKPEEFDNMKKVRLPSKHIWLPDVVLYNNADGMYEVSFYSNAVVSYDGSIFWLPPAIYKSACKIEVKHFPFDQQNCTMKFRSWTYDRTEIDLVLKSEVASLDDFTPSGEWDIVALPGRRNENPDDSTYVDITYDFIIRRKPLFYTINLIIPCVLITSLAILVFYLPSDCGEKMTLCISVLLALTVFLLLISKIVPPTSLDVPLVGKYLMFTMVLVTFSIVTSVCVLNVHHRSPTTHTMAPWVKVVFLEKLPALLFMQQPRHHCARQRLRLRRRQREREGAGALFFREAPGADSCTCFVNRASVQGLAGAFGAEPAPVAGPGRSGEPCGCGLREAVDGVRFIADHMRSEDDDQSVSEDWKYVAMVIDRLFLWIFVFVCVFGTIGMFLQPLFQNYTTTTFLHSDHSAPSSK
Neuronal acetylcholine receptor; alpha3/beta2, sequence (P32297 whole entry, the tested form may be a part): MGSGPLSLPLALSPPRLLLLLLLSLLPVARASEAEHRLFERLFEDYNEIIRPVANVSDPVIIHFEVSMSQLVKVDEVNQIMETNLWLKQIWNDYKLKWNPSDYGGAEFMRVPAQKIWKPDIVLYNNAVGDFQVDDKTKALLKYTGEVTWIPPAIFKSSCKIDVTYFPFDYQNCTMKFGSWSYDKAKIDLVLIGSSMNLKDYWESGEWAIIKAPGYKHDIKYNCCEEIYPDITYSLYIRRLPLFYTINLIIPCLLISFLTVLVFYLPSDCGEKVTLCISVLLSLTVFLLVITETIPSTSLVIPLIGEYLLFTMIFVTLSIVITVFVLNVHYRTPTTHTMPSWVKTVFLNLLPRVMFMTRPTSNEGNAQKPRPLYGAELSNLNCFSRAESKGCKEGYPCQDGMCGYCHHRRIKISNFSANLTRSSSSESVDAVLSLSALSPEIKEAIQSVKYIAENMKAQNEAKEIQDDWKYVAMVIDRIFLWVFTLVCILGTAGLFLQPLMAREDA

What is called pIC50 is the negative decadic logarithm of the IC50, by convention in mol/L. As to `C[C@H](NC(=O)[C@H](CCCNC(=N)N)NC(=O)[C@H](CCCNC(=N)N)NC(=O)[C@H](Cc1c[nH]cn1)NC(=O)[C@H](CO)NC(=O)[C@H](CCCCN)NC(=O)[C@H](CS)NC(=O)[C@H](C)NC(=O)[C@@H]1CCCN1C(=O)[C@H](Cc1c[nH]cn1)NC(=O)[C@H](CO)NC(=O)[C@H](CS)NC(=O)[C@H](CS)NC(=O)CN)C(=O)N[C@@H](CCCNC(=N)N)C(=O)N[C@@H](CS)C(=O)O` (H-GCCSHPACKSHRRARC-OH), the negative-log IC50 (pIC50) was 5.72 in test [1] and 6.88 in test [2]. Further, the Activity worked out at 13% in [3] (filed as antagonist) and 0.7% in [4] (filed as antagonist).

As to `C[C@H](NC(=O)[C@H](CCCNC(=N)N)NC(=O)[C@H](CO)NC(=O)[C@H](CCCNC(=N)N)NC(=O)[C@H](CO)NC(=O)[C@H](CS)NC(=O)[C@H](C)NC(=O)[C@@H]1CCCN1C(=O)[C@H](Cc1c[nH]cn1)NC(=O)[C@H](CO)NC(=O)[C@H](CS)NC(=O)[C@H](CS)NC(=O)CN)C(=O)N[C@@H](CO)C(=O)N[C@@H](CO)C(=O)N[C@@H](CS)C(=O)O` (H-GCCSHPACSRSRASSC-OH), the pIC50 in test [1] is 5.27; in [2], under 5.00.

On to `C[C@H](NC(=O)[C@H](CCCNC(=N)N)NC(=O)[C@H](CCCNC(=N)N)NC(=O)[C@H](Cc1c[nH]cn1)NC(=O)[C@H](CO)NC(=O)[C@H](CS)NC(=O)[C@H](C)NC(=O)[C@@H]1CCCN1C(=O)[C@H](Cc1c[nH]cn1)NC(=O)[C@H](CO)NC(=O)[C@H](CS)NC(=O)[C@H](CS)NC(=O)CN)C(=O)N[C@@H](CCCNC(=N)N)C(=O)N[C@@H](CO)C(=O)N[C@@H](CS)C(=O)O` (H-GCCSHPACSHRRARSC-OH), for which the results for the pIC50 in test [1] and in [2] were 5.00 and 5.89, respectively. In addition, the Activity in test [3] (filed as antagonist) was 46%; in [4] (filed as antagonist), 6%.

As to `C[C@H](NC(=O)[C@H](CCCNC(=N)N)NC(=O)[C@H](CO)NC(=O)[C@@H]1CCCN1C(=O)[C@H](CO)NC(=O)[C@H](CS)NC(=O)[C@H](C)NC(=O)[C@@H]1CCCN1C(=O)[C@H](Cc1c[nH]cn1)NC(=O)[C@H](CO)NC(=O)[C@H](CS)NC(=O)[C@H](CS)NC(=O)CN)C(=O)N[C@@H](CO)C(=O)N[C@@H](CO)C(=O)N[C@@H](CS)C(=O)O` (H-GCCSHPACSPSRASSC-OH), in [1], the pIC50 is under 5.00.

`C[C@H](NC(=O)[C@H](CCCNC(=N)N)NC(=O)[C@H](CCCNC(=N)N)NC(=O)[C@H](CCCNC(=N)N)NC(=O)[C@H](CO)NC(=O)[C@H](CS)NC(=O)[C@H](C)NC(=O)[C@@H]1CCCN1C(=O)[C@H](Cc1c[nH]cn1)NC(=O)[C@H](CO)NC(=O)[C@H](CS)NC(=O)[C@H](CS)NC(=O)CN)C(=O)N[C@@H](CCCNC(=N)N)C(=O)N[C@@H](CO)C(=O)N[C@@H](CS)C(=O)O` (H-GCCSHPACSRRRARSC-OH): the pIC50 in [1] was 6.75; in test [2], 7.01. Also, the Activity amounted to 1.4% in [3] (filed as antagonist), 1% in test [4] (filed as antagonist), 99% in test [5] and 21% in test [6].

Turning to `CC[C@H](C)[C@H](NC(=O)[C@H](CCC(=O)O)NC(=O)[C@@H]1CCCN1C(=O)[C@H](Cc1c[nH]cn1)NC(=O)[C@H](CC(=O)O)NC(=O)[C@@H](NC(=O)[C@H](CC(N)=O)NC(=O)[C@H](CS)NC(=O)[C@H](C)NC(=O)[C@@H]1CCCN1C(=O)[C@H](Cc1c[nH]cn1)NC(=O)[C@H](CO)NC(=O)[C@H](CS)NC(=O)[C@H](CS)NC(=O)CN)C(C)C)C(=O)N[C@@H](CS)C(=O)O`, the pIC50 in test [1] is under 5.00; in [2] it was under 5.00; in test [7], 7.60; in test [8], under 5.00; in test [9], under 5.00. Besides, the Activity in [3] was found to be 81%; in test [10] it was 91%; in test [11], 74%; in test [4], 103%. The Ratio IC50 in the test filed under Homo sapiens [12], in the test filed under Homo sapiens [13], in the test listed under Homo sapiens [14] and in the test filed under Homo sapiens [15] was over 400 each time.

As to `C[C@H](NC(=O)[C@H](CCCNC(=N)N)NC(=O)[C@H](CCCNC(=N)N)NC(=O)[C@@H]1CCCN1C(=O)[C@H](CO)NC(=O)[C@H](CS)NC(=O)[C@H](C)NC(=O)[C@@H]1CCCN1C(=O)[C@H](Cc1c[nH]cn1)NC(=O)[C@H](CO)NC(=O)[C@H](CS)NC(=O)[C@H](CS)NC(=O)CN)C(=O)N[C@@H](CCCNC(=N)N)C(=O)N[C@@H](CO)C(=O)N[C@@H](CS)C(=O)O` (H-GCCSHPACSPRRARSC-OH), the pIC50 in [1] was 5.67; in test [2] it was 5.95. In addition, the Activity in test [3] (filed as antagonist) worked out at 16%; in [4] (filed as antagonist), 10%; in [16], 97%; in test [17], 99%.

(Values after ChEMBL document CHEMBL5512684 (J Med Chem, 2024).)
